What was measured:
[1] = target: T1, Steroid 17-alpha-hydroxylase/17,20 lyase (Rattus norvegicus, UniProt P11715); assay: Percent inhibition of 17-alpha-hydroxylase/17,20 lyase of rat testes microsomes at 100 uM
T1 sequence (P11715 whole entry): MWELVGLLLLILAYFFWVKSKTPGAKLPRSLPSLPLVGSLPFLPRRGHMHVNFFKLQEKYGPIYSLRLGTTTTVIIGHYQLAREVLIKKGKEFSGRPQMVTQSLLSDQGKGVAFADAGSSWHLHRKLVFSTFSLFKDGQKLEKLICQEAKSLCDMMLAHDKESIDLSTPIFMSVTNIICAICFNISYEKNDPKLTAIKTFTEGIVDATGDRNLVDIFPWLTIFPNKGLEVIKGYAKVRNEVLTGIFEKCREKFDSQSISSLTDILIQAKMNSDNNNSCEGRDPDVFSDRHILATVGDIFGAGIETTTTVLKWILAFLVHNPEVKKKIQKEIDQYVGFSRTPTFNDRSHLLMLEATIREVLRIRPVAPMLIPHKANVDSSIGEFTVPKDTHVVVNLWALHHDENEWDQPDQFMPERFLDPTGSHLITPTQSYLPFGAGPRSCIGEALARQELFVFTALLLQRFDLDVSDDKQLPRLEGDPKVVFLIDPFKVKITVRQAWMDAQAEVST

[2] = target: T2, Steroid 5-alpha-reductase (Rattus norvegicus, UniProt P24008+P31214); assay: Inhibition of rat testosterone-5 alpha-reductase activity at pH 6.6 from rat; format: protein assay
T2 sequence (P24008 whole entry): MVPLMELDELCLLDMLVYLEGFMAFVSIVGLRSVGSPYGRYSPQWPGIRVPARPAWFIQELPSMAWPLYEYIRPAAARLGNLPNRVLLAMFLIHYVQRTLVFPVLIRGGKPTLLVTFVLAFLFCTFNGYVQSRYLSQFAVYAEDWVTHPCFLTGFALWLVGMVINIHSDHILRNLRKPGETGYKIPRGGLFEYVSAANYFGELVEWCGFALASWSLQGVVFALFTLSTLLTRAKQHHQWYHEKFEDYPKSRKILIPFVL
T2 sequence (P31214 whole entry): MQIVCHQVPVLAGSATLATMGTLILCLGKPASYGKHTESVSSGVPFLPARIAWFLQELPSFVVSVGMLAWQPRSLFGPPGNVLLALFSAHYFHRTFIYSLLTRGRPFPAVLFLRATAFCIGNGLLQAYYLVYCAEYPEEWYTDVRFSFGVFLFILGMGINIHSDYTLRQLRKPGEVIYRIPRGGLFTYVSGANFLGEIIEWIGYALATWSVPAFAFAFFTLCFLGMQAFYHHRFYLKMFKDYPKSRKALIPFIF
Summary of the method: (§1)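 Crude nuclear fraction (ca. 1.5 mg) from adult Wistar rat ventral prostate, in 50 mM potassium phosphate. The substrate was 5 μM testosterone with 4-[¹⁴C]testosterone, plus 1 mM NADPH and 1 mM DTT. Incubation ran 30 min at 37 °C and was stopped with ethyl acetate/HgCl₂. [¹⁴C]DHT was measured by TLC radioscan. Inhibitors were added in 2% DMSO at 1, 2, 5, 10 and 20 μM, with assays in duplicate.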

[3] = target: T2, Steroid 5-alpha-reductase; assay: Inhibition of Testosterone-5 alpha-reductase activity at pH 7.4 from rat; format: protein assay; summary of the method: as §1
[4] = target: T1, Steroid 17-alpha-hydroxylase/17,20 lyase; assay: Percent inhibition of Steroid 17-alpha-hydroxylase/17,20 lyase from rat testes microsomes at 100 uM
[5] = target: T2, Steroid 5-alpha-reductase; assay: Binding constant of Testosterone-5 alpha-reductase activity at pH 7.4; format: protein assay
[6] = target: T1, Steroid 17-alpha-hydroxylase/17,20 lyase; assay: Inhibition of 17-alpha-hydroxylase/17,20 lyase from rat testes microsomal preparation; format: microsomes, Testis
Summary of the method: (§2)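 Rat testis microsomes as enzyme source. The assay contained 1 μM [³H]progesterone, 250 μM NADPH, a glucose-6-phosphate/G6P dehydrogenase regenerating system, 1 mM MgCl₂, 0.1 mM EDTA and 0.1 mM DTT in 50 mM sodium phosphate at pH 7.4, with 5% ethanol vehicle. Incubation ran 10 min at 37 °C. Substrate, 17α-OH-progesterone and product were quantified, giving separate hydroxylase and lyase steps. Each point was run in triplicate at ≥3 concentrations, and IC50 was taken from a Dixon linear regression.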

[7] = target: T2, Steroid 5-alpha-reductase; assay: Inhibition of Testosterone-5 alpha-reductase activity at pH 6.6 from rat; B = no inhibition at the highest concentration tested (20 uM); format: protein assay; summary of the method: as §1
[8] = target: T1, Steroid 17-alpha-hydroxylase/17,20 lyase; assay: Inhibition of Steroid 17-alpha-hydroxylase/17,20 lyase from rat testes microsomal preparation; summary of the method: as §2
[9] = target: T2, Steroid 5-alpha-reductase; assay: Inhibition of Testosterone-5 alpha-reductase activity at pH 7.4 from rat; B = no inhibition at the highest concentration tested (20 uM); format: protein assay; summary of the method: as §1
[10] = target: T1, Steroid 17-alpha-hydroxylase/17,20 lyase; assay: Percent inhibition of Steroid 17-alpha-hydroxylase/17,20 lyase of rat testes microsomes at 100 uM

Row | inhibition at 100 µM [1] | IC50 [2] | IC50 [3] | inhibition at 100 µM [4] | Ki [5] | IC50 [6] | IC50 [7] | IC50 [8] | IC50 [9] | inhibition at 100 µM [10] | Compound
1 | 15% | 0.79 µM | 5 µM | 14% | 4 µM |  |  |  |  |  | Oc1c(F)c(F)c(/N=N/c2c(F)c(F)c(O)c(F)c2F)c(F)c1F
2 | 62% |  |  | 83% |  | 63 µM | No inhibition | 16 µM |  |  | Oc1c(F)c(F)c(F)c(F)c1/N=N/c1c(F)c(F)c(F)c(F)c1F
3 | 4% |  |  | 0% |  |  |  |  | No inhibition |  | Fc1c(F)c(F)c(/N=N/c2c(F)c(F)c(F)c(F)c2F)c(F)c1F
4 |  | 2 µM | 14 µM | 71% | 10 µM | 30 µM |  | 33 µM |  | 76% | Oc1c(F)c(F)c(/N=N/c2c(F)c(F)c(F)c(F)c2F)c(F)c1F

Continued, compound first:

Row | Compound | inhibition at 100 µM [1] | IC50 [2] | IC50 [3] | inhibition at 100 µM [4] | Ki [5] | IC50 [6] | IC50 [7] | IC50 [8] | IC50 [9] | inhibition at 100 µM [10]
5 | CC(=O)[C@H]1CC[C@H]2[C@@H]3CCC4=CC(=O)CC[C@]4(C)[C@H]3CC[C@]12C [PROGESTERONE] |  | 1.6 µM | 2.6 µM |  |  |  |  |  |  | 
6 | Oc1ccc(/N=N/c2ccccc2)cc1 | 6% |  |  | 0% |  |  |  |  | No inhibition | 
7 | CC(=O)N1CCN(c2ccc(OCC3COC(Cn4ccnc4)(c4ccc(Cl)cc4Cl)O3)cc2)CC1 (stereo unspecified) [KETOCONAZOLE] | 62% |  |  | 48% |  | 6 µM |  | 11 µM |  | 
8 | c1ccc(/N=N/c2ccccc2)cc1 [AZOBENZENE] | 0% |  |  | 0% |  |  |  |  | No inhibition | 
9 | Fc1c(F)c(F)c2c(c1F)N=Nc1c(F)c(F)c(F)c(F)c1O2 | 67% |  |  | 88% |  | 50 µM |  | 15 µM |  | 
